Reference: ChEMBL document CHEMBL1126270, “Synthesis of 3-[(2,3-dihydro-1,1,3-trioxo-1,2-benzisothiazol-2-yl)alkyl] 1,4-dihydropyridine-3,5-dicarboxylate derivatives as calcium channel modulators” (J Med Chem, 1992)

Assays:
Oryctolagus cuniculus [1] = species on record: Oryctolagus cuniculus; test: Blockade of calcium-evoked contractions evaluated in depolarized rabbit aortic strips; format: functional; settings: Aorta
In short: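 Male New Zealand rabbit thoracic aorta, helicoidal strips, 2.5 g preload, Krebs–bicarbonate, 37 °C, 95% O2/5% CO2, pH 7.4. After 1 h equilibration, depolarized with 35 mM K+; 1.5 mM Ca2+ added 10 min later, repeated until reproducible. Compound at increasing concentrations from 20 min before and during Ca2+ addition; responses normalized to initial tension; IC50 by Finney method.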

[2] = target: T1, Voltage-dependent L-type calcium channel subunit alpha-1C (Oryctolagus cuniculus, UniProt P15381); test: Selectivity index was measured as the IC50 needed to depress the heart beat divided by IC50 needed to block [Ca2+] contractions in rabbit aortic strips; format: functional, tissue-based, Aorta
T1 sequence (P15381 whole entry): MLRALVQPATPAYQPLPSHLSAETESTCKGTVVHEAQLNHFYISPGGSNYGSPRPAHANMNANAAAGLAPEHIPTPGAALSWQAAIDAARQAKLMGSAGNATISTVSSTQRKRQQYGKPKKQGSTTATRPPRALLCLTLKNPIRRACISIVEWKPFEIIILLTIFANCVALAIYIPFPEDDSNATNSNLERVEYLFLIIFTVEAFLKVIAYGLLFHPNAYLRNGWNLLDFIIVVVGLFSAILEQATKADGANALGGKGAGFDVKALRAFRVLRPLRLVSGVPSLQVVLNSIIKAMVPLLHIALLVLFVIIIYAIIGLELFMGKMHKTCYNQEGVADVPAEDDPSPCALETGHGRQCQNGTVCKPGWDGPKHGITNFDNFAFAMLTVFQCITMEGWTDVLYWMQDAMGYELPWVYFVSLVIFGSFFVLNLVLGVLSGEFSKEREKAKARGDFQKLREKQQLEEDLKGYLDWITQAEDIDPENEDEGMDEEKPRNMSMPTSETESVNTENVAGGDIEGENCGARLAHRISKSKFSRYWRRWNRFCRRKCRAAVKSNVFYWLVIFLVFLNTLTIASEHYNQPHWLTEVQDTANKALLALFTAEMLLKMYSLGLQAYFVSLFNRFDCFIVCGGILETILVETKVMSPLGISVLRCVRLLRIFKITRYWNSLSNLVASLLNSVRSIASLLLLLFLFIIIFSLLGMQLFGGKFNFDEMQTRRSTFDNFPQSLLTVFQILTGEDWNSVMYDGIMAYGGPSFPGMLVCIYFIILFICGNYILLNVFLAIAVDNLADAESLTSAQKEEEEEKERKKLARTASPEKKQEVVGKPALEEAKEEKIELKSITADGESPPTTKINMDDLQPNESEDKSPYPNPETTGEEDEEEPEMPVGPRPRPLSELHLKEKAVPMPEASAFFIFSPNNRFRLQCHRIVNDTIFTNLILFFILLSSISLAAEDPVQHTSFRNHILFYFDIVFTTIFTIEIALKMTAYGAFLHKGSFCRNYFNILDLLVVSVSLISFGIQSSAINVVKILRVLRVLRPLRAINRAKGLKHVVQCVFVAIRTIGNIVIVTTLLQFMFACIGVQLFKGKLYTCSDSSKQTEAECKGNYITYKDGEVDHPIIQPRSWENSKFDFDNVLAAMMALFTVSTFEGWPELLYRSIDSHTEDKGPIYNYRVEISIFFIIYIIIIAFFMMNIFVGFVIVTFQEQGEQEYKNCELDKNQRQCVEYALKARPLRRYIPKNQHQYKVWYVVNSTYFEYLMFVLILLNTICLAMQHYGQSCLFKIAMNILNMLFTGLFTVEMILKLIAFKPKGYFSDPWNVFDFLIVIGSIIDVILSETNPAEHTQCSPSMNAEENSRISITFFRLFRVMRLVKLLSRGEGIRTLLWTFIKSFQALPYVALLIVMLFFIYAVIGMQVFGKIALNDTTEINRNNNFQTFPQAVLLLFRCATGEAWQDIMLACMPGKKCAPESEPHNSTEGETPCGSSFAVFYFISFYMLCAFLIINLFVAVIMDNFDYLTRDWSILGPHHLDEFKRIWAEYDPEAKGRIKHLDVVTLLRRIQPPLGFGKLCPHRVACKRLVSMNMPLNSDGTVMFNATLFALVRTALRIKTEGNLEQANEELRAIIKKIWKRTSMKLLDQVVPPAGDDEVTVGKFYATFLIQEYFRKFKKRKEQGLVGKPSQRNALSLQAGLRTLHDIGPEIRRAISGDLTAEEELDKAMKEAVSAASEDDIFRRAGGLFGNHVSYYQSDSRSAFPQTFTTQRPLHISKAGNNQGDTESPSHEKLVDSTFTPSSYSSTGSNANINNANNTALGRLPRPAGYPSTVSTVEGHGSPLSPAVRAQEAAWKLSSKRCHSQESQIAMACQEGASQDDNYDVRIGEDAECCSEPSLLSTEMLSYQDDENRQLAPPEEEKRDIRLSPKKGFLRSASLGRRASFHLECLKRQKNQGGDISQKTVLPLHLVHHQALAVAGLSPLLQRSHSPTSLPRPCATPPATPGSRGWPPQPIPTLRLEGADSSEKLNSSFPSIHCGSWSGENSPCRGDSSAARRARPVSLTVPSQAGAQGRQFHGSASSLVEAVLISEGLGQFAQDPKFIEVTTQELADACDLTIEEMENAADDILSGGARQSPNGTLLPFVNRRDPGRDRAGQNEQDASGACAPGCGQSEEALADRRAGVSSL

Oryctolagus cuniculus [3] = species on record: Oryctolagus cuniculus; test: Inhibition of electrically stimulated rabbit left atria contraction.; format: functional
In short: (§1)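 Rabbit left atria electrically driven (1 Hz, 10 ms, twice threshold voltage), equilibrated 1–1.5 h. Compounds added cumulatively (10^-10–10^-6 M), diluted from DMSO stocks into Krebs–Henseleit, final DMSO <0.1%. Isometric force recorded; IC50 from contractile force relative to initial control values, with 95% confidence limits.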

Oryctolagus cuniculus [4] = species on record: Oryctolagus cuniculus; test: Recovery of the initial contraction of rabbit aortic strips, blocked at 10e-7 M concentration.; settings: Aorta
Rattus norvegicus [5] = test: Systolic blood pressure after administration of a single oral dose (20 mg/kg) in spontaneously hypertensive rats; format: functional
In short: (§2)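 Conscious SHR trained 2 weeks, warmed at 31 ± 1 °C for 2 h; tail plethysmography SBP, mean of five readings; only rats above 170 mmHg used. After 24 h fasting, 20 mg/kg by gavage in 20% PEG-400/0.5% methylcellulose (10 mL/kg); SBP change read 1 h post-dose, n = 12.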

Oryctolagus cuniculus [6] = species on record: Oryctolagus cuniculus; test: Relative potency evaluated (relative potency = IC50 of compound / IC50 of nifedipine) in rabbit; format: functional
Oryctolagus cuniculus [7] = species on record: Oryctolagus cuniculus; test: Maximum contractile force in rabbit aorta strips; format: functional
In short: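 Rabbit aortic strips, after equilibration in Ca2+-free Krebs, switched to buffer with 10 mM K+. Repeated 1.5 mM Ca2+ pulses until reproducible. Increasing compound concentrations each given 10 min before a further 1.5 mM Ca2+ pulse. Maximum contractile force (mg) taken as vasoconstrictor effect; data as mean ± SEM at 10^-6 M.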

Rattus norvegicus [8] = test: Systolic blood pressure after administration of a single oral dose (20 mg/kg) in spontaneously hypertensive rats.; format: functional; in short: as §2
Oryctolagus cuniculus [9] = species on record: Oryctolagus cuniculus; test: Inhibition of electrically stimulated rabbit left atria contraction; format: functional; in short: as §1
[10] = target: T1, Voltage-dependent L-type calcium channel subunit alpha-1C; test: Blockade of calcium-evoked contractions in depolarized aortic strips; format: functional, tissue-based, Aorta
Oryctolagus cuniculus [11] = species on record: Oryctolagus cuniculus; test: Relative potency was evaluated. (relative potency = IC50 of compound / IC50 of nifedipine); format: functional
Rattus norvegicus [12] = species on record: Rattus norvegicus; test: Duration of action in spontaneously hypertensive rats.; format: functional
In short: (§3)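 Anesthetized (pentobarbitone 70 mg/kg ip) Okamoto SHR, 290 ± 30 g; carotid pressure, femoral vein dosing. Cumulative increasing iv bolus doses of 1, 3, 6, 10, 20, 30 µg/kg in PEG-400 (0.1 mL/kg), each recorded 15 min; ED25 for lowering SBP and DBP and duration of hypotensive action estimated.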

Rattus norvegicus [13] = species on record: Rattus norvegicus; test: Reducing systolic blood pressure in spontaneously hypertensive rats.; format: functional; settings: Artery; in short: as §2
Rattus norvegicus [14] = species on record: Rattus norvegicus; test: Compound evaluated for reducing diastolic blood pressure in spontaneously hypertensive rats.; format: functional; settings: Artery; in short: as §3

| Compound | IC50 (Oryctolagus cuniculus [1]) [nM] | IC50 (Oryctolagus cuniculus [3]) [nM] | IC50 (Oryctolagus cuniculus [9]) [nM] | IC50 [10] [nM] | Selectivity index [2] | Recovery (Oryctolagus cuniculus [4]) [%] | SBP change (Rattus norvegicus [5]) [%] | Relative potency (Oryctolagus cuniculus [6]) | Max contractile force (Oryctolagus cuniculus [7]) [mg] | SBP change (Rattus norvegicus [8]) [%] | Relative potency (Oryctolagus cuniculus [11]) | Duration (Rattus norvegicus [12]) [min] | ED25 (Rattus norvegicus [13]) [mg/kg] | ED25 (Rattus norvegicus [14]) [mg/kg] |
| --- | --- | --- | --- | --- | --- | --- | --- | --- | --- | --- | --- | --- | --- | --- |
| CC1=NC(C)=C(C(=O)OCCCN2C(=O)c3ccccc3S2(=O)=O)C(c2cccc(Cl)c2Cl)/C1=C(\O)OC(C)C (stereo not drawn) | 2.1 | 157 | – | – | 75 | 0 | 11 | 1.4 | – | – | – | – | – | – |
| CO/C(O)=C1\C(C)=NC(C)=C(C(=O)OCCN2C(=O)c3ccccc3S2(=O)=O)C1c1ccccc1C(F)(F)F (stereo not drawn) | > 1000 | – | – | – | – | – | – | – | 420 | – | – | – | – | – |
| CO/C(O)=C1\C(C)=NC(C)=C(C(=O)OCN2C(=O)c3ccccc3S2(=O)=O)C1c1cccc(Cl)c1Cl (stereo not drawn) | – | – | – | 5.1 | – | – | – | – | – | – | 0.6 | – | – | – |
| CCO/C(O)=C1\C(C)=NC(C)=C(C(=O)OCCCN2C(=O)c3ccccc3S2(=O)=O)C1c1cccc(Cl)c1Cl (stereo not drawn) | 1.8 | 353 | – | – | 200 | 0 | 36 | 1.6 | – | – | – | 2 | 0.015 | 0.012 |
| CC1=NC(C)=C(C(=O)OCCN2C(=O)c3ccccc3S2(=O)=O)C(c2cccc(Cl)c2Cl)/C1=C(\O)OC(C)(C)C (stereo not drawn) | 2.3 | 281 | – | – | 122 | 0 | 36 | 1.3 | – | – | – | >15 | 0.014 | 0.011 |
| CC1=NC(C)=C(C(=O)OCCN2C(=O)c3ccccc3S2(=O)=O)C(c2cccc([N+](=O)[O-])c2)/C1=C(\O)OCC1CCCO1 (stereo not drawn) | 107 | – | – | – | – | – | – | <0.1 | 570 | – | – | – | – | – |

More lines, in order of falling IC50 (Oryctolagus cuniculus [1]), values ahead:

| IC50 (Oryctolagus cuniculus [1]) [nM] | IC50 (Oryctolagus cuniculus [3]) [nM] | IC50 (Oryctolagus cuniculus [9]) [nM] | IC50 [10] [nM] | Compound | Selectivity index [2] | Recovery (Oryctolagus cuniculus [4]) [%] | SBP change (Rattus norvegicus [5]) [%] | Relative potency (Oryctolagus cuniculus [6]) | Max contractile force (Oryctolagus cuniculus [7]) [mg] | SBP change (Rattus norvegicus [8]) [%] | Relative potency (Oryctolagus cuniculus [11]) | Duration (Rattus norvegicus [12]) [min] | ED25 (Rattus norvegicus [13]) [mg/kg] | ED25 (Rattus norvegicus [14]) [mg/kg] |
| --- | --- | --- | --- | --- | --- | --- | --- | --- | --- | --- | --- | --- | --- | --- |
| 1.6 | – | 115 | – | CC1=NC(C)=C(C(=O)OCCN2C(=O)c3ccccc3S2(=O)=O)C(c2cccc([N+](=O)[O-])c2)/C1=C(\O)OC(C)(C)C (stereo not drawn) | 72 | 0 | – | 1.8 | – | 25 | – | – | – | – |
| 1.2 | – | 18.6 | – | CC1=NC(C)=C(C(=O)OCCCN2C(=O)c3ccccc3S2(=O)=O)C(c2ccccc2[N+](=O)[O-])/C1=C(\O)OC(C)C (stereo not drawn) | 15 | 0.2 | – | 2.4 | – | – | – | – | – | – |
| 0.8 | – | 521 | – | CO/C(O)=C1\C(C)=NC(C)=C(C(=O)OCCCN2C(=O)c3ccccc3S2(=O)=O)C1c1cccc(Cl)c1Cl (stereo not drawn) | 686 | 0 | 35 | 3.6 | – | – | – | >15 | 0.012 | 0.01 |
| 0.3 | 37 | – | – | CC1=NC(C)=C(C(=O)OCCN2C(=O)c3ccccc3S2(=O)=O)C(c2cccc([N+](=O)[O-])c2)/C1=C(\O)OC(C)C (stereo not drawn) | 137 | 0 | – | 9.7 | – | 20 | – | – | – | – |
| 0.3 | 686 | – | – | CC1=NC(C)=C(C(=O)OCCN2C(=O)c3ccccc3S2(=O)=O)C(c2cccc(Cl)c2Cl)/C1=C(\O)OC(C)C (stereo not drawn) | 2744 | 0 | 8 | 10 | – | – | – | – | – | – |
